Consider 14 molecules from ChEMBL document CHEMBL2034814, “Synthesis and evaluation of γ-lactam analogs of PGE₂ as EP4 and EP2/EP4 agonists” (Bioorg Med Chem, 2012).

Each structure is given as a SMILES string.

Assay [1] addresses T1, Prostaglandin E2 receptor EP1 subtype (Mus musculus, UniProt P35375).
T1 sequence (P35375 whole entry): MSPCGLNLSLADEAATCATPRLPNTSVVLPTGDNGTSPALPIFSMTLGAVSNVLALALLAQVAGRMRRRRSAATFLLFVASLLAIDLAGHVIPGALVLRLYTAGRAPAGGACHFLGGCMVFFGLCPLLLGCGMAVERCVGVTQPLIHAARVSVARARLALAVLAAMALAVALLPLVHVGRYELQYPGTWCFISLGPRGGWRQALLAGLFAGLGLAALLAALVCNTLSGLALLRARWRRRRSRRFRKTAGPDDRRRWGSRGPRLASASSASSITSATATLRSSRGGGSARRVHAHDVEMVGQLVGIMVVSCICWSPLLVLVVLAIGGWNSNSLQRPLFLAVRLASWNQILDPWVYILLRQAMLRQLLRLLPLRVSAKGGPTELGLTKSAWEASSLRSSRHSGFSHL
Put plainly: Displacement of [3H]PGE2 from mouse EP1 receptor expressed in CHO cells after 20 mins by scintillation counting. It counts as cell-based. In general terms: Loss of bound radioactivity is the signal in a displacement assay; it reports binding, not function.

In assay [2] the target is Prostaglandin E2 receptor EP2 subtype (Mus musculus, UniProt Q62053). Put plainly: Displacement of [3H]PGE2 from mouse EP2 receptor expressed in CHO cells after 60 mins by scintillation counting. Format: cell-based.
Assay [3] has as its target T2, Prostaglandin E2 receptor EP3 subtype (Mus musculus, UniProt P30557).
T2 sequence (P30557 whole entry): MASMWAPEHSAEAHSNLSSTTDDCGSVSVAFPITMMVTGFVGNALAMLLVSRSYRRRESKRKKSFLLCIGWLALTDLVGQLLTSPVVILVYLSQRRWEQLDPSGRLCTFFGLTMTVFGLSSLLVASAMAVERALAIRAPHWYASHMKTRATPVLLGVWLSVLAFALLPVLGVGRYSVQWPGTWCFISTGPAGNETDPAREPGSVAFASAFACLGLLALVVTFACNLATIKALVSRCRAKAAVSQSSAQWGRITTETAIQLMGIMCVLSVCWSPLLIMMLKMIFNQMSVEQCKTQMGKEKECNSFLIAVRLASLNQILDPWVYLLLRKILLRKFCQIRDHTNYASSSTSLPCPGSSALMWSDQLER
As to the kind of experiment: Displacement of [3H]PGE2 from mouse EP3 receptor expressed in CHO cells after 60 mins by scintillation counting. It counts as cell-based.

Assay [4] has as its target Prostaglandin E2 receptor EP4 subtype (Mus musculus, UniProt P32240). Put plainly: Displacement of [3H]PGE2 from mouse EP4 receptor expressed in CHO cells after 60 mins by scintillation counting. It counts as cell-based.
The target in assay [5] is Prostaglandin E2 receptor EP4 subtype (Rattus norvegicus, UniProt P43114). Put plainly: Agonist activity at rat EP4 receptor expressed in CHO cells assessed as cAMP production after 10 mins by radioimmunoassay. Format: functional, cell-based.
For assay [6], the target named is Prostaglandin E2 receptor EP2 subtype (Rattus norvegicus, UniProt Q62928). As to the kind of experiment: Agonist activity at rat EP2 receptor expressed in CHO cells assessed as cAMP production after 10 mins by radioimmunoassay. Format: functional, cell-based. Put shortly: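 CHO cells expressing rat EP2 receptor, seeded 1 × 10^5 cells/well and grown 2 days; washed, incubated 10 min at 37 °C in MEM with 2 µM diclofenac, then preincubated 10 min in assay medium with 1% BSA. Compound added, 10 min at 37 °C, stopped with ice-cold 10% trichloroacetic acid; cAMP measured by radioimmunoassay.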
Prostaglandin E2 receptor EP2 subtype (Rattus norvegicus, UniProt Q62928), sequence (Q62928 whole entry): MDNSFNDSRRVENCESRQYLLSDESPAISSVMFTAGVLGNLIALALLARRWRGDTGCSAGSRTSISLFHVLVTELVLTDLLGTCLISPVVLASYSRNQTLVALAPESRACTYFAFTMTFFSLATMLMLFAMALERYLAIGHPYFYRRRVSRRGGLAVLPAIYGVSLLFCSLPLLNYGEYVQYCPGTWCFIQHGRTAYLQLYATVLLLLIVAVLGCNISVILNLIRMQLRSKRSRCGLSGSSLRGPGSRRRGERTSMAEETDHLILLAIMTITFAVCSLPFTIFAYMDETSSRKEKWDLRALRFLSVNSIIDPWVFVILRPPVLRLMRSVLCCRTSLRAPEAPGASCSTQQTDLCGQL

Prostaglandin E2 receptor EP2 subtype (Mus musculus, UniProt Q62053), sequence (Q62053 whole entry): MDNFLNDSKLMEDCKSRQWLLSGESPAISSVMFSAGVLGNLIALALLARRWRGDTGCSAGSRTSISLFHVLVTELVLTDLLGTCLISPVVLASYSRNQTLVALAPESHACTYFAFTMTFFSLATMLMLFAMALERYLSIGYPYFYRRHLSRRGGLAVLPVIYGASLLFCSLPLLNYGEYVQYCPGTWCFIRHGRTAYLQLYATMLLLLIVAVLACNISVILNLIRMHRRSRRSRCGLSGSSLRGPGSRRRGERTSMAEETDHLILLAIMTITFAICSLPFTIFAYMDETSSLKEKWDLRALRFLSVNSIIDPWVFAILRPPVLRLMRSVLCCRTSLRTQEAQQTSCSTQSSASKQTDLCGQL
Prostaglandin E2 receptor EP4 subtype (Rattus norvegicus, UniProt P43114), sequence (P43114 whole entry): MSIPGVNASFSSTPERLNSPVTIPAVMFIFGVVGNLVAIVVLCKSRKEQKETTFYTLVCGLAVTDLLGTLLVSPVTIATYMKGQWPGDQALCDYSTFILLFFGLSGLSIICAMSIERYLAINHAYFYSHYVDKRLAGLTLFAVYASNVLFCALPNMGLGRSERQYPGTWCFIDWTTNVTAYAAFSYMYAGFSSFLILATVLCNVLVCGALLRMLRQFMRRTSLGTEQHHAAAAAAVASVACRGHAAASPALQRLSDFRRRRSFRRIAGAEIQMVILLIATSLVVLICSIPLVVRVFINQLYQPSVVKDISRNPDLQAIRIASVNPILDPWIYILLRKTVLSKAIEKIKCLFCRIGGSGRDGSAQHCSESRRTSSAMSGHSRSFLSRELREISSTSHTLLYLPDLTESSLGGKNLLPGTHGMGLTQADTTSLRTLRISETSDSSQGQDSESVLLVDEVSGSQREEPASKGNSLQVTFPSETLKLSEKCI
Prostaglandin E2 receptor EP4 subtype (Mus musculus, UniProt P32240), sequence (P32240 whole entry): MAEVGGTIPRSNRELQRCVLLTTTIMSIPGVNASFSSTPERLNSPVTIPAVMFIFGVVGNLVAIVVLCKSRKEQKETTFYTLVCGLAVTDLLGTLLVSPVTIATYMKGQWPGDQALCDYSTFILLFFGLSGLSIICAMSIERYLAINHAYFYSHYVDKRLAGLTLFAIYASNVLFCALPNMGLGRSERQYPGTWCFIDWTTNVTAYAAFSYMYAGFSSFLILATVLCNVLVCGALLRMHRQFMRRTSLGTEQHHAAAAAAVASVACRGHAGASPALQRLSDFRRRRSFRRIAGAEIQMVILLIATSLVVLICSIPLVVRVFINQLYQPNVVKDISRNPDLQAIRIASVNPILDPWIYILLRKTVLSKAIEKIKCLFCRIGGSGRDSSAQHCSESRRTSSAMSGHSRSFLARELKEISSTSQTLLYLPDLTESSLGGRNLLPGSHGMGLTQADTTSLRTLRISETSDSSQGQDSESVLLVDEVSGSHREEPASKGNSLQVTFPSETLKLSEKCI

For `O=C(O)CCCSCCN1C(=O)CC[C@@H]1/C=C/[C@@H](O)Cc1cccc(OCc2cccnc2)c1`, the Ki in assay [1] was above 10 µM; in assay [2], above 10 µM; in assay [3], above 10 µM; in assay [4], 0.0047 µM. Further, the EC50 in assay [5] was found to be 0.019 µM.
With `O=C(O)CCCSCCN1C(=O)CC[C@@H]1/C=C/[C@@H](O)Cc1cccc(-c2ccccc2)c1`, the Ki in assay [1] is above 10 µM; in assay [2], above 10 µM; in assay [3] it was above 10 µM; in assay [4], 0.0011 µM. In addition, the EC50 in assay [5] is 0.052 µM.
Regarding `Cc1ccc(-c2cccc(C[C@H](O)/C=C/[C@H]3CCC(=O)N3CCSc3nc(C(=O)O)cs3)c2)cc1`, the Ki was 6.1 µM in assay [1], 0.002 µM in assay [2], above 10 µM in assay [3] and 0.00043 µM in assay [4]. The EC50 in assay [6] was found to be 0.38 µM; in assay [5], 0.015 µM.
As to `O=C(O)CCCSCCN1C(=O)CC[C@@H]1/C=C/[C@@H](O)Cc1cccc(-c2nc3ccccc3s2)c1`, the inhibition constant Ki in assay [1] is above 10 µM; in assay [2], 0.72 µM; in assay [3], above 10 µM; in assay [4], 0.00036 µM. In addition, the EC50 in assay [5] was determined as 0.0032 µM.
Turning to `COc1ccc(-c2cccc(C[C@H](O)/C=C/[C@H]3CCC(=O)N3CCSc3nc(C(=O)O)cs3)c2)cc1`, the Ki was 5.4 µM in assay [1], 0.0092 µM in assay [2], above 10 µM in assay [3] and 0.0017 µM in assay [4]. Besides, the EC50 worked out at 4.6 µM in assay [6] and 0.015 µM in assay [5].
For `O=C(O)c1csc(SCCN2C(=O)CC[C@@H]2/C=C/[C@@H](O)Cc2cccc(-c3nc4ccccc4s3)c2)n1`, the Ki in assay [1] was 8 µM; in assay [2] it was 0.015 µM; in assay [3], above 10 µM; in assay [4], 0.00019 µM. For the same molecule, the EC50 in assay [6] came out at 2.7 µM; in assay [5] it was 0.013 µM.
With `O=C(O)CCCSCCN1C(=O)CC[C@@H]1/C=C/[C@@H](O)Cc1cccc(OCc2ccccn2)c1`, the inhibition constant (Ki) in assay [1] is above 10 µM; in assay [2], above 10 µM; in assay [3] it was above 10 µM; in assay [4], 0.00089 µM. In addition, in assay [5], the concentration for a half-maximal effect (EC50) stood at 0.00061 µM.
As for `Cc1cccc(C[C@H](O)/C=C/[C@H]2CCC(=O)N2CCSCCCC(=O)O)c1`, the EC50 in assay [5] is 0.0057 µM.
Take `O=C(O)CCCSCCN1C(=O)CC[C@@H]1/C=C/[C@@H](O)Cc1cccc(N2Cc3ccccc3C2)c1`: the Ki in assay [1] was 7.1 µM; in assay [2], above 10 µM; in assay [3], above 10 µM; in assay [4], 0.0044 µM. For the same molecule, the EC50 in assay [5] was determined as 0.028 µM.
Consider `O=C(O)CCCSCCN1C(=O)CC[C@@H]1/C=C/[C@@H](O)Cc1cccc(-c2ccc3[nH]ccc3c2)c1`, for which the Ki in assay [1] was above 10 µM; in assay [2], 3.5 µM; in assay [3] it was above 10 µM; in assay [4], 0.00028 µM. Besides, the half-maximal effective concentration (EC50) in assay [5] was 0.085 µM.
With `O=C(O)CCCSCCN1C(=O)CC[C@@H]1/C=C/[C@@H](O)Cc1cccc(-c2nc3ccccc3o2)c1`, the Ki in assay [1] was 5 µM; in assay [2], 1.7 µM; in assay [3] it was above 10 µM; in assay [4], 0.0002 µM. In addition, the EC50 in assay [5] turned out to be 0.013 µM.
Take `O=C(O)CCCSCCN1C(=O)CC[C@@H]1/C=C/[C@@H](O)Cc1cccc(-c2ccccn2)c1`: the Ki in assay [1] is above 10 µM; in assay [2], 6.1 µM; in assay [3], above 10 µM; in assay [4], 0.0048 µM. In addition, in assay [5], the EC50 turned out to be 0.086 µM.
Consider `O=C(O)CCCSCCN1C(=O)CC[C@@H]1/C=C/[C@@H](O)Cc1cccc(OCc2ccncc2)c1`, for which the inhibition constant Ki in assay [1] was above 10 µM; in assay [2] it was above 10 µM; in assay [3], above 10 µM; in assay [4] it was 0.028 µM. Besides, the EC50 in assay [5] worked out at 0.046 µM.
In the case of `O=C(O)CCCSCCN1C(=O)CC[C@@H]1/C=C/[C@@H](O)Cc1cccc(-c2ccc3ccccc3c2)c1`, the Ki in assay [1] is above 10 µM; in assay [2], 2.1 µM; in assay [3], above 10 µM; in assay [4], 0.0006 µM. Besides, the EC50 in assay [5] is 0.096 µM.

By Ki is commonly meant a dissociation constant, usually derived from enzyme kinetics or from competition with a known ligand. A low value points to higher affinity. Broadly, the EC50 is the concentration giving half of the maximal effect.
